Experimental data: ChEMBL document CHEMBL2029249, “N-Methyl-3-(tetrahydro-2H-pyran-4-yl)-2,3,4,9-tetrahydro-1H-carbazole-6-carboxamides as a novel class of cannabinoid receptors agonists with low CNS penetration” (Bioorg Med Chem Lett, 2012)
≈ marks a conversion by molar mass, not a printed value.

Legend:
[1] = Ratio of drug level in brain to plasma in rat by microdialysis assay
[2] = Thermodynamic solubility of the compound at pH 7.4; conditions: buffer
[3] = target: Voltage-gated inwardly rectifying potassium channel KCNH2 (Homo sapiens, UniProt Q12809)
Chain of Voltage-gated inwardly rectifying potassium channel KCNH2 (Q12809 whole entry): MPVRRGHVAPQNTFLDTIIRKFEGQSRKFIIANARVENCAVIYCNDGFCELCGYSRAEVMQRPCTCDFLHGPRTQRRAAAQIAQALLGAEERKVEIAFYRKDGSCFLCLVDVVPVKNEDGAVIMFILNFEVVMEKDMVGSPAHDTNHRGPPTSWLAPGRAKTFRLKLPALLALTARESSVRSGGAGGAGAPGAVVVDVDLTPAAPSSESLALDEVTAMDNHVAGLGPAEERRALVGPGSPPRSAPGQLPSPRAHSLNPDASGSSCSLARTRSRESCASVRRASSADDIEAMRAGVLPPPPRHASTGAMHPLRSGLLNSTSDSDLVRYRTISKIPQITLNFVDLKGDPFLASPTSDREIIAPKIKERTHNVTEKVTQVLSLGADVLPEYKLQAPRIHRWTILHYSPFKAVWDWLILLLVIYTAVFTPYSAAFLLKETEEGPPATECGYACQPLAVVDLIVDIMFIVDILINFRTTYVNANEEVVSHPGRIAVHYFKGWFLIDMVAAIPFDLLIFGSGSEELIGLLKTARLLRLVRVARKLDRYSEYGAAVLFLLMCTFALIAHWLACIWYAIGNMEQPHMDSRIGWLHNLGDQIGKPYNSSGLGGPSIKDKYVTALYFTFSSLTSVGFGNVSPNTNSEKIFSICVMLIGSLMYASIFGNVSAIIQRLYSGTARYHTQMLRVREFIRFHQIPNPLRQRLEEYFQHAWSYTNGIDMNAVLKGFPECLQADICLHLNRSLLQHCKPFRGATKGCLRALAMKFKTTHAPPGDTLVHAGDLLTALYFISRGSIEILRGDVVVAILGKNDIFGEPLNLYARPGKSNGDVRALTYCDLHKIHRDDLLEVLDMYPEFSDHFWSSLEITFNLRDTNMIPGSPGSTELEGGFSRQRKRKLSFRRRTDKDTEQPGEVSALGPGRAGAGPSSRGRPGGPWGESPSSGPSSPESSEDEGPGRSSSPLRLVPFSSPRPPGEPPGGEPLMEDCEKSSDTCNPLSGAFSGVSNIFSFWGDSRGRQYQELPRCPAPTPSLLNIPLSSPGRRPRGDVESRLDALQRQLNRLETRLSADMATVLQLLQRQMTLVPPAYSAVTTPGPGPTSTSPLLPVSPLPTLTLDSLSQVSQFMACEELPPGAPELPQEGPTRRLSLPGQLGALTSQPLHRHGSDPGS

Cannabinoid receptor 1 [4] = target: T1, Cannabinoid receptor 1 (Homo sapiens, UniProt P21554); experiment: Agonist activity at human CB1 receptor expressed in HEK293 cells assessed as [35S]GTPgamma binding relative to WIN55212-2; type: functional, cell-based
T1 sequence (P21554 whole entry): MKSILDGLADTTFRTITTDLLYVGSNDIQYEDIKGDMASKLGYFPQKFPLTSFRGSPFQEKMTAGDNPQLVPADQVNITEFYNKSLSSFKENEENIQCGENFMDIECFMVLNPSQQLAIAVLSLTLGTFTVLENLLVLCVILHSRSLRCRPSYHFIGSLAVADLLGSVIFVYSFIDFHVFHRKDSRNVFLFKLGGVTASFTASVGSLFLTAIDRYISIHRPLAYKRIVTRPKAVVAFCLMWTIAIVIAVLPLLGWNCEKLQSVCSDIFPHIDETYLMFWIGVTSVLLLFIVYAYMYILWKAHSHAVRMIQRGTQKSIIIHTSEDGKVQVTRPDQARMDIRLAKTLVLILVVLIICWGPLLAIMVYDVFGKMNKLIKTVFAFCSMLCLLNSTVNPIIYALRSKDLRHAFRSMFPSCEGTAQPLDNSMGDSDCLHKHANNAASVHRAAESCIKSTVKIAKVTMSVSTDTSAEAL
Summary of the method: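 GTPγ35S binding on membranes from HEK293 EBNA cells stably transfected with cloned human CB1; Emax relative to WIN55,212-2 as reference agonist; means of at least three measurements.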

[5] = Intrinsic clearance in human liver microsomes at 1 uM in presence of NADPH; type: ADME, Microsome; conditions: read-out: CLH
Cannabinoid receptor 1 [6] = target: T1, Cannabinoid receptor 1; experiment: Agonist activity at human CB1 receptor expressed in HEK293 cells assessed as [35S]GTPgamma binding; type: functional, cell-based
Cannabinoid receptor 2 = Cannabinoid receptor 2 (Homo sapiens, UniProt P34972); experiment: Binding affinity to human CB2 receptor
Chain of Cannabinoid receptor 2 (P34972 whole entry): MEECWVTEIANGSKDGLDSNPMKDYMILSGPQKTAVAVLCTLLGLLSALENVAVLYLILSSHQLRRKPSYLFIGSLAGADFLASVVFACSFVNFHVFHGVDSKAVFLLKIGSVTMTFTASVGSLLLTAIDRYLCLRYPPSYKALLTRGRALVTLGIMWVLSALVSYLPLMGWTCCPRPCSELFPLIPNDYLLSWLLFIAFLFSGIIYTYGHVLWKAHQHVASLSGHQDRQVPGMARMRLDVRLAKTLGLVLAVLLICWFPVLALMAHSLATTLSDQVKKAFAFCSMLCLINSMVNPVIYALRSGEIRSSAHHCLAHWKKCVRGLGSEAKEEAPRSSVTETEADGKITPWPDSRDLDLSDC

Cannabinoid receptor 1 [7] = target: T1, Cannabinoid receptor 1; experiment: Displacement of [3H]CP55940 from human CB1 receptor expressed in HEK293 cells; type: cell-based
[8] = Apparent permeability from apical to basal side of human Caco2 cells at 10 uM; conditions: Caco-2

In the case of `CCN(CCCC(=O)NCCO)C(=O)c1ccc2c(c1)c1c(n2C)CC[C@@H](C2CCOCC2)C1`, the Kp [1] is reported as < 0.02, the solubility thermodynamic [2] is reported as 760 µM (≈ 357 µg/mL) and the IC50 [3] is reported as > 33000 nM. The Emax (Cannabinoid receptor 1 [4]) was 113% and the microsomal CLint at 1 µM [5] was 38 µL/min/mg.
Work on `CCN(CCCC(=O)NC1CC1)C(=O)c1ccc2c(c1)c1c(n2C)CCC(C2CCOCC2)C1` (stereo unspecified) yielded an EC50 (Cannabinoid receptor 1 [6]) of 2.9 nM, a solubility thermodynamic [2] of 224 µM (≈ 104 µg/mL) and an Emax (Cannabinoid receptor 1 [4]) of 114%. It also gave a microsomal CLint at 1 µM [5] of 143 µL/min/mg.
`CN(CC(=O)NC1CC1)C(=O)c1ccc2c(c1)c1c(n2C)CC[C@@H](C2CCOCC2)C1` showed an EC50 (Cannabinoid receptor 1 [6]) of 39.9 nM, a Kp [1] of 0.024 and a Ki (Cannabinoid receptor 2) of 21.5 nM. For the same compound, the solubility thermodynamic [2] was 86 µM (≈ 36.4 µg/mL), the Ki (Cannabinoid receptor 1 [7]) was 24.5 nM and the Emax (Cannabinoid receptor 1 [4]) was 116%. The microsomal CLint at 1 µM [5] was 30 µL/min/mg and the Papp A→B at 10 µM [8] was 27 ×10⁻⁶ cm/s.
`CN(CCCC(=O)NCCF)C(=O)c1ccc2c(c1)c1c(n2C)CC[C@@H](C2CCOCC2)C1` gave an EC50 (Cannabinoid receptor 1 [6]) of 12.9 nM, a Kp [1] of 0.02 and a solubility thermodynamic [2] of 470 µM (≈ 215 µg/mL). For the same compound, the Emax (Cannabinoid receptor 1 [4]) was 108% and the microsomal CLint at 1 µM [5] was 50 µL/min/mg.
With `CCN(CC(=O)NC1CC1)C(=O)c1ccc2c(c1)c1c(n2C)CCC(C2CCOCC2)C1` (racemic) the solubility thermodynamic [2] was 36 µM (≈ 15.8 µg/mL), the Emax (Cannabinoid receptor 1 [4]) was 106% and the microsomal CLint at 1 µM [5] was 53 µL/min/mg.
`CN(CCCC(=O)NCCO)C(=O)c1ccc2c(c1)c1c(n2C)CC[C@@H](C2CCOCC2)C1` showed a solubility thermodynamic [2] of 2490 µM (≈ 1130 µg/mL), an Emax (Cannabinoid receptor 1 [4]) of 120% and a microsomal CLint at 1 µM [5] of 17 µL/min/mg.
In the case of `CCS(=O)(=O)n1c2c(c3cc(C(=O)N4CCC(C)CC4)ccc31)CN(C1CCOCC1)CC2`, the Kp [1] is reported as 0.07, the solubility thermodynamic [2] is reported as > 1030 µM and the Emax (Cannabinoid receptor 1 [4]) is reported as 120%. It also gave a Papp A→B at 10 µM [8] of 13 ×10⁻⁶ cm/s.
In the case of `CNC(=O)CC[C@@H](CO)N(C)C(=O)c1ccc2c(c1)c1c(n2C)CC[C@@H](C2CCOCC2)C1`, the Kp [1] is reported as < 0.02, the solubility thermodynamic [2] is reported as > 3000 µM and the IC50 [3] is reported as > 33000 nM. It also gave an Emax (Cannabinoid receptor 1 [4]) of 124%, a microsomal CLint at 1 µM [5] of 15 µL/min/mg and a Papp A→B at 10 µM [8] of 0.15 ×10⁻⁶ cm/s.
In the case of `CNC(=O)CCCN(C)C(=O)c1ccc2c(c1)c1c(n2C)CC[C@H](C2CCOCC2)C1`, the solubility thermodynamic [2] is reported as 1070 µM (≈ 455 µg/mL), the Ki (Cannabinoid receptor 1 [7]) is reported as 576 nM and the microsomal CLint at 1 µM [5] is reported as 31 µL/min/mg.
`CN(CCCC(=O)NC1CC1)C(=O)c1ccc2c(c1)c1c(n2C)CCC(C2CCOCC2)C1` (stereo unspecified) gave a solubility thermodynamic [2] of 444 µM (≈ 201 µg/mL), an Emax (Cannabinoid receptor 1 [4]) of 113% and a microsomal CLint at 1 µM [5] of 73 µL/min/mg.
`CCCCCOc1ccc(C(=O)c2cccc3ccccc23)c2ccccc12` gave a Kp [1] of 0.29 and an Emax (Cannabinoid receptor 1 [4]) of 112%.
Compound `Cc1c(C(=O)c2cccc3ccccc23)c2cccc3c2n1[C@H](CN1CCOCC1)CO3` [WIN-552122] has a Kp [1] of 2.3 and a solubility thermodynamic [2] of 2 µM (≈ 0.853 µg/mL).
For `CN(CCCC(=O)NCC#N)C(=O)c1ccc2c(c1)c1c(n2C)CC[C@@H](C2CCOCC2)C1`, the solubility thermodynamic [2] was 300 µM (≈ 135 µg/mL), the Emax (Cannabinoid receptor 1 [4]) was 110% and the microsomal CLint at 1 µM [5] was 42 µL/min/mg.
